In ChEMBL document CHEMBL2176935, “Discovery and lead optimization of a novel series of CC chemokine receptor 1 (CCR1)-selective piperidine antagonists via parallel synthesis” (J Med Chem, 2012):
Values belong to the compound of their own block, whether it stands above or below them.

Molecular target: T1, C-C chemokine receptor type 1 (Homo sapiens, UniProt P32246)
T1 sequence (P32246 whole entry): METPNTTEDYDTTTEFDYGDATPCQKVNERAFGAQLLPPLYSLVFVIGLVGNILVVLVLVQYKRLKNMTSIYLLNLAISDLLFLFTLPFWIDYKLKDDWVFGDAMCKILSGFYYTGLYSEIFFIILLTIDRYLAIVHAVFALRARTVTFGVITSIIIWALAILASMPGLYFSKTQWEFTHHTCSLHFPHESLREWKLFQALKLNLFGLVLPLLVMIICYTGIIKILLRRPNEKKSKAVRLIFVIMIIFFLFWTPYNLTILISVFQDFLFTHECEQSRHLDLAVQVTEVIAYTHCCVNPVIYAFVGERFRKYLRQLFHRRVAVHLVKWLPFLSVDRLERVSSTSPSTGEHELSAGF
Experiment: Displacement of [125I]MIP-1alpha from CCR1 in human THP1 cells
Format: cell-based, THP-1
Summary of the method: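 THP-1 cells, 1 × 105, mixed with WGA PS SPA beads in RPMI 1640 (no phenol red) with 50 mM HEPES, 5 mM MgCl2, 1 mM CaCl2, 0.1% BSA. Compound in 3-fold dilutions, 8 μM to 140 pM final. [125I]-MIP-1α at 0.1 nM final. Incubated 12 h at room temperature, imaged by LEADseeker. Duplicates; IC50 from four-parameter logistic fit after nonspecific correction.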

Compound: CC(C)C(=O)NC(C(=O)N1CCC(c2ccc(Cl)cc2)CC1)C(C)C (stereo not given)
IC50: 388 nM

Compound: Cc1cccc(C(=O)N[C@@H](C(=O)N2CCC(c3ccc(Cl)cc3)CC2)C(C)C)c1C
IC50: 100 nM

Compound: CC(C)[C@@H](NC(=O)c1ccc(F)c(F)c1)C(=O)N1CCC(c2ccc(Cl)cc2)CC1
IC50: 14 nM

Compound: CC[C@@H](NC(=O)CC(C)C)C(=O)N1CCC(c2ccc(Cl)cc2)CC1
IC50: 152 nM

Compound: CC(C)[C@@H](NC(=O)CC1CC1)C(=O)N1CCC(c2ccc(Cl)cc2)CC1
IC50: 46 nM

Compound: CC[C@@H](C)[C@@H](NC(=O)CC(C)C)C(=O)N1CCC(c2ccc(Cl)cc2)CC1
IC50: 34 nM

Compound: CC(C)[C@@H](NC(=O)CC1CCCCC1)C(=O)N1CCC(c2ccc(Cl)cc2)CC1
IC50: 8 nM

Compound: CC(C)C(NC(=O)c1ccccc1)C(=O)N1CCC(O)(c2ccc(Cl)cc2)CC1 (stereo not given)
IC50: 180 nM

Compound: CC(C)C(NC(=O)c1ccccc1)C(=O)N1CCN(c2ccc(Cl)cc2)CC1 (stereo not given)
IC50: 525 nM

Compound: Cc1ccccc1C(=O)NC(C(=O)N1CCC(c2ccc(Cl)cc2)CC1)C(C)(C)C (stereo not given)
IC50: 262 nM

Compound: CCCC(NC(=O)c1ccc2ccccc2c1)C(=O)N1CCC(c2ccc(Cl)cc2)CC1 (racemic)
IC50: 191 nM

Compound: CC(C)C(NC(=O)Oc1ccccc1)C(=O)N1CCC(c2ccc(Cl)cc2)CC1 (stereo not given)
IC50: 265 nM

Compound: CC(C)C(NC(=O)c1ccccc1)C(=O)N1CC=C(c2ccc(Cl)cc2)CC1 (stereo not given)
IC50: 185 nM

Compound: CC(C)[C@@H](NC(=O)C1CCCC1)C(=O)N1CCC(c2ccc(Cl)cc2)CC1
IC50: 70 nM

Compound: CC(O)C(NC(=O)c1ccccc1)C(=O)N1CCC(O)(c2ccc(Cl)cc2)CC1 (stereo not given)
IC50: 2830 nM

Compound: CCCC(NC(=O)c1ccccc1)C(=O)N1CCC(O)(c2ccc(Cl)cc2)CC1 (stereo not given)
IC50: 521 nM

Compound: CC(C)C(NC(=O)c1ccccc1)C(=O)N1CCN(c2ccc(Cl)c(Cl)c2)CC1 (stereo not given)
IC50: 375 nM

Compound: CCCC(NC(=O)c1ccccc1C)C(=O)N1CCC(c2ccc(Cl)cc2)CC1 (racemic)
IC50: 152 nM

Compound: CC(C)C(NC(=O)c1ccccc1)C(=O)N1CCC(O)(c2ccc(F)cc2)CC1 (stereo not given)
IC50: 933 nM

Compound: CC(C)CCC(=O)N[C@@H](C(=O)N1CCC(c2ccc(Cl)cc2)CC1)C(C)C
IC50: 26 nM

Compound: Cc1ccccc1C(=O)NC(CC(C)C)C(=O)N1CCC(c2ccc(Cl)cc2)CC1 (stereo not given)
IC50: 88 nM

Compound: CC(C)[C@@H](NC(=O)CC1CCCC1)C(=O)N1CCC(c2ccc(Cl)cc2)CC1
IC50: 20 nM

Compound: O=C(N[C@@H](C(=O)N1CCC(c2ccc(Cl)cc2)CC1)C1CCCCC1)c1ccccc1
IC50: 121 nM

Compound: CC(C)CC(=O)N[C@@H](C(=O)N1CCC(c2ccc(Cl)cc2)CC1)C(C)C
IC50: 32 nM

Compound: CC(C)C(NC(=O)OCc1ccccc1)C(=O)N1CCC(O)(c2ccc(Cl)cc2)CC1 (stereo not given)
IC50: 854 nM

Compound: CC(C)C(NC(=O)c1ccccc1)C(=O)N1CCC(O)(c2ccc(Br)cc2)CC1 (stereo not given)
IC50: 172 nM

Compound: C/C=C(/NC(=O)c1ccccc1)C(=O)N1CCC(O)(c2ccc(Cl)cc2)CC1
IC50: 370 nM

Compound: CSCCC(NC(=O)c1ccccc1)C(=O)N1CCC(O)(c2ccc(Cl)cc2)CC1 (stereo not given)
IC50: 539 nM

Compound: CC(C)CC(NC(=O)c1ccccc1)C(=O)N1CCC(O)(c2ccc(Cl)cc2)CC1 (stereo not given)
IC50: 324 nM

Continued, values first:

IC50: 543 nM
Compound: CC(C)[C@@H](NC(=O)NCCc1ccccc1)C(=O)N1CCC(c2ccc(Cl)cc2)CC1

IC50: 30 nM
Compound: CC(C)[C@@H](NC(=O)Cc1ccccc1)C(=O)N1CCC(c2ccc(Cl)cc2)CC1

IC50: 118 nM
Compound: CC(C)[C@@H](NC(=O)c1ccc(F)cc1)C(=O)N1CCC(c2ccc(Cl)cc2)CC1

IC50: 18 nM
Compound: CC(C)[C@@H](NC(=O)CCc1ccccc1F)C(=O)N1CCC(c2ccc(Cl)cc2)CC1

IC50: 40 nM
Compound: CC(C)[C@@H](NC(=O)CCc1ccccc1)C(=O)N1CCC(c2ccc(Cl)cc2)CC1

IC50: 24 nM
Compound: CC(C)[C@@H](NC(=O)c1cccc(F)c1)C(=O)N1CCC(c2ccc(Cl)cc2)CC1

IC50: 45 nM
Compound: CC(C)[C@@H](NC(=O)Cc1cccc(Cl)c1)C(=O)N1CCC(c2ccc(Cl)cc2)CC1

IC50: 115 nM
Compound: CC(C)[C@@H](NC(=O)Cc1ccc(Cl)cc1)C(=O)N1CCC(c2ccc(Cl)cc2)CC1

IC50: 80 nM
Compound: CC(C)C(NC(=O)c1ccc2ccccc2c1)C(=O)N1CCC(c2ccc(Cl)cc2)CC1 (stereo not given)

IC50: 40 nM
Compound: CC(C)C(NC(=O)Cc1ccccc1)C(=O)N1CCC(c2ccc(Cl)cc2)CC1 (stereo not given)

IC50: 35 nM
Compound: CC(C)C(NC(=O)CCc1ccccc1)C(=O)N1CCC(c2ccc(Cl)cc2)CC1 (stereo not given)

IC50: 19 nM
Compound: Cc1ccccc1CCC(=O)N[C@@H](C(=O)N1CCC(c2ccc(Cl)cc2)CC1)C(C)C

IC50: 66 nM
Compound: CC[C@@H](C)[C@@H](NC(=O)CCc1ccccc1)C(=O)N1CCC(c2ccc(Cl)cc2)CC1

IC50: 13 nM
Compound: CC(C)[C@@H](NC(=O)Cc1ccccc1F)C(=O)N1CCC(c2ccc(Cl)cc2)CC1

IC50: 259 nM
Compound: CC(C)(C)C(NC(=O)c1ccccc1)C(=O)N1CCC(c2ccc(Cl)cc2)CC1 (stereo not given)

IC50: 36 nM
Compound: Cc1ccccc1C(=O)NC(C(=O)N1CCC(c2ccc(Cl)cc2)CC1)C(C)C (stereo not given)

IC50: 70 nM
Compound: CC(C)[C@@H](NC(=O)CCc1ccc(F)cc1)C(=O)N1CCC(c2ccc(Cl)cc2)CC1

IC50: 616 nM
Compound: CC(C)[C@@H](NC(=O)Nc1ccccc1)C(=O)N1CCC(c2ccc(Cl)cc2)CC1

IC50: 120 nM
Compound: CCCC(NC(=O)c1ccccc1)C(=O)N1CCC(c2ccc(Cl)cc2)CC1 (racemic)

IC50: 180 nM
Compound: CC(C)[C@@H](NC(=O)NCc1ccccc1)C(=O)N1CCC(c2ccc(Cl)cc2)CC1

IC50: 58 nM
Compound: CC(C)[C@@H](NC(=O)c1cc2ccccc2s1)C(=O)N1CCC(c2ccc(Cl)cc2)CC1

IC50: 130 nM
Compound: CC(C)CC(NC(=O)c1ccccc1)C(=O)N1CCC(c2ccc(Cl)cc2)CC1 (stereo not given)

IC50: 121 nM
Compound: CC[C@@H](NC(=O)c1ccccc1)C(=O)N1CCC(c2ccc(Cl)cc2)CC1

IC50: 105 nM
Compound: Cc1ccc(CCC(=O)N[C@@H](C(=O)N2CCC(c3ccc(Cl)cc3)CC2)C(C)C)cc1

IC50: 22 nM
Compound: Cc1cccc(CCC(=O)N[C@@H](C(=O)N2CCC(c3ccc(Cl)cc3)CC2)C(C)C)c1

IC50: 32 nM
Compound: Cc1ccccc1C(=O)N[C@@H](C(=O)N1CCC(c2ccc(Cl)cc2)CC1)C(C)C

IC50: 50 nM
Compound: CC[C@@H](NC(=O)Cc1ccccc1)C(=O)N1CCC(c2ccc(Cl)cc2)CC1

IC50: 38 nM
Compound: CC[C@@H](C)[C@@H](NC(=O)Cc1ccccc1)C(=O)N1CCC(c2ccc(Cl)cc2)CC1

IC50: 95 nM
Compound: CC(C)[C@@H](NC(=O)CCCc1ccccc1)C(=O)N1CCC(c2ccc(Cl)cc2)CC1

IC50: 1080 nM
Compound: CC(C)C(NC(=O)OCc1ccccc1)C(=O)N1CCC(c2ccc(Cl)cc2)CC1 (stereo not given)

IC50: 85 nM
Compound: CC[C@@H](NC(=O)CCc1ccccc1)C(=O)N1CCC(c2ccc(Cl)cc2)CC1

IC50: 14900 nM
Compound: CC(C)[C@H](NC(=O)c1ccccc1)C(=O)N1CCC(c2ccc(Cl)cc2)CC1

IC50: 25 nM
Compound: Cc1ccc(C(=O)N[C@@H](C(=O)N2CCC(c3ccc(Cl)cc3)CC2)C(C)C)cc1

IC50: 45 nM
Compound: CC[C@@H](C)[C@@H](NC(=O)c1ccccc1)C(=O)N1CCC(c2ccc(Cl)cc2)CC1

IC50: 303 nM
Compound: CC(C)C(NS(=O)(=O)Cc1ccccc1)C(=O)N1CCC(c2ccc(Cl)cc2)CC1 (stereo not given)

IC50: 177 nM
Compound: Cc1cccc(C)c1C(=O)N[C@@H](C(=O)N1CCC(c2ccc(Cl)cc2)CC1)C(C)C

IC50: 44 nM
Compound: CC(C)[C@@H](NC(=O)Cc1cccc(F)c1)C(=O)N1CCC(c2ccc(Cl)cc2)CC1

IC50: 140 nM
Compound: Cc1ccc(CC(=O)N[C@@H](C(=O)N2CCC(c3ccc(Cl)cc3)CC2)C(C)C)cc1

IC50: 423 nM
Compound: CC(C)C(NC(=O)c1ccccc1)C(=O)N1CCC(c2ccc(F)cc2)CC1 (stereo not given)

IC50: 18 nM
Compound: CC(C)[C@@H](NC(=O)c1nc2ccccc2s1)C(=O)N1CCC(c2ccc(Cl)cc2)CC1

IC50: 55 nM
Compound: CC(C)C(NC(=O)c1ccccc1)C(=O)N1CCC(c2ccc(Cl)cc2)CC1 (stereo not given)
